The results in this text go back to ChEMBL document CHEMBL1158394, “Diversity-oriented synthesis of furo[3,2-f]chromanes with antimycobacterial activity” (Eur J Med Chem, 2009).

The test system of data set [1] is Escherichia coli. The experiment in a line: Antibacterial activity against Escherichia coli CIP188631 after 24 hrs by twofold serial dilution method. The data set is classed as functional, organism-based. In outline: (§1)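 LB precultures grown 24 h, diluted 1/1000 and seeded; twofold serial drug dilutions in LB; 37 °C for 24 h; growth read as optical density at 595 nm; 90% inhibitory concentration obtained by curve fitting; tetracycline positive control; duplicate in two independent experiments.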

The subject of data set [2] is Mycobacterium tuberculosis. The experiment in a line: Antimycobacterial activity against Mycobacterium tuberculosis H37Rv after 6 days by microdilution resazurin assay. The data set is classed as functional. The conditions noted are these: 144 h. The method in brief:
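The M. tuberculosis H37Rv inoculum is grown in Dubos medium with 10% ADC enrichment. DMSO drug stocks (50 mg/mL) are serially diluted twofold in 96-well plates, with DMSO and isoniazid controls. Plates are sealed and held at 37 °C for 6 days, then 0.01% resazurin is added for another 24 h. MIC95 is taken at >95% growth inhibition, in µg/mL. Duplicate runs in two independent experiments.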

Another data set has as its system Vero. The experiment in a line: Cytotoxicity against african green monkey Vero cells after 48 hrs by MTT assay. Type of data set: cell-based. The following applies: Chlorocebus sabaeus. In outline: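 Vero cells seeded at 10⁵ cells/mL and preincubated 24 h at 37 °C, 5% CO₂; compounds added at various concentrations in 1% DMSO for 48 h; MTT (5 mg/mL solution) then added for 4 h at 37 °C; absorbance at 595 nm; 50% inhibitory concentration by curve fitting; duplicate in two independent experiments.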

In data set [3] the test system is Mycolicibacterium smegmatis. In words: Antimycobacterial activity against Mycobacterium smegmatis str. MC2 155 up to 100 ug/mL. Type of data set: functional, organism-based.
In another data set the test system is Staphylococcus aureus. The experiment in a line: Antibacterial activity against Staphylococcus aureus ATCC 6538 after 24 hrs by twofold serial dilution method. Type of data set: functional. The following applies: ATCC 6538, 24 h. In outline:
as §1

In another data set the test system is Candida tropicalis. In words: Antifungal activity against Candida tropicalis ATCC 66029 after 24 hrs by disk diffusion method. The data set is classed as functional, organism-based. In outline: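 Kirby–Bauer disk diffusion: C. tropicalis suspension spread on solid Sabouraud plates; 6 mm paper discs impregnated with serial dilutions in DMSO placed on plates; inhibition zone diameter measured after 24 h at 30 °C; itraconazole positive control; duplicate in two independent experiments.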

For data set [4], the system named is Escherichia coli. In words: Genotoxicity in Escherichia coli PQ37 assessed as DNA damage-induced beta-galactosidase release by SOS-chromotest. Type of data set: toxicity, organism-based. The method in brief: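 E. coli PQ37 carrying lacZ under control of the SOS gene sfiA; DNA damage induces β-galactosidase, detected by chromogenic reaction with X-gal; duplicate in two independent experiments.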

The structures appear in SMILES notation. ≈ marks a conversion by molar mass, not a printed value. Calls of active or inactive are those of the source. The rule behind the calls is not given here.

Take `Cc1c2c(c3cc(CCC(=O)N4CCCC4)oc3c1C)CCC(C)(C)O2`: the result with Escherichia coli [1] was inactive. Further, the MIC95 in data set [2] worked out at 10 µg/mL (≈ 28.1 µM).

For `NNC(=O)c1ccncc1` [ISONIAZID], the result in the data set on Escherichia coli [1] was inactive. The MIC95 in data set [2] was determined as 0.25 µg/mL (≈ 1.82 µM). Moreover, the IC50 in the data set on Vero is more than 500 µg/mL.

For the molecule `Cc1c2c(c3cc(Cc4cccs4)oc3c1C)CCC(C)(C)O2`, the outcome (with Escherichia coli [1]; in data set [3]) was inactive. In data set [2], this molecule had an MIC95 of 12.5 µg/mL (≈ 38.3 µM).

`CC1(C)CCc2c(ccc3oc(-c4ccncc4)c(CCCO)c23)O1`: the outcome in the data set with Escherichia coli [1] was inactive. In data set [2], this molecule registered an MIC95 of 5 µg/mL (≈ 14.8 µM). In the data set with Vero, this molecule had an IC50 of more than 25 µg/mL.

In the case of `Cc1c2c(c3cc(-c4ccc(C#N)nc4)oc3c1C)CCC(C)(C)O2`, the result in the data set with Escherichia coli [1] was inactive. The MIC95 in data set [2] is more than 10 µg/mL.

For `Cc1c2c(c3cc(CC#N)oc3c1C)CCC(C)(C)O2`, the result in the data set on Escherichia coli [1] was inactive. Besides, the MIC95 in data set [2] was more than 10 µg/mL.

For `Cc1c2c(c3cc(C4CCCO4)oc3c1C)CCC(C)(C)O2` (stereo unspecified), the result in the data set on Escherichia coli [1] was inactive. For the same molecule, the MIC95 in data set [2] is more than 10 µg/mL.

As to `Cc1c2c(c3cc(CCC(=O)N4CCOCC4)oc3c1C)CCC(C)(C)O2`, the result with Escherichia coli [1] was inactive. For the same molecule, the MIC95 in data set [2] amounted to 10 µg/mL (≈ 26.9 µM).

Regarding `CC1(C)C=Cc2c(ccc3c2C2CCCOC2O3)O1` (stereo unspecified), the outcome in the data set on Escherichia coli [1] was inactive. Moreover, the MIC95 in data set [2] turned out to be 250 µg/mL (≈ 968 µM).

Take `Cc1c2c(c3cc(-c4cccnc4)oc3c1C)C(=O)CC(C)(C)O2`: in the data set on Escherichia coli [1], the result was inactive. The molecule further gave an MIC95 in data set [2] of more than 10 µg/mL.

`Cc1c2c(c3cc(CCC(=O)N4CCN(C)CC4)oc3c1C)CCC(C)(C)O2`: the result in the data set with Escherichia coli [1] was inactive. Moreover, the MIC95 in data set [2] is more than 10 µg/mL.

With `Cc1c(C)c2c(c(C)c1O)CC[C@@](C)(CCC[C@H](C)CCC[C@H](C)CCCC(C)C)O2` [ALPHA-TOCOPHEROL], the result in the data set on Escherichia coli [1] was inactive. This molecule displayed an MIC95 in data set [2] of 10 µg/mL (≈ 23.2 µM).

Consider `CC(=O)OCCCc1c(-c2ccncc2)oc2ccc3c(c12)CCC(C)(C)O3`, for which the result with Escherichia coli [1] was inactive. This molecule also registered an MIC90 with Staphylococcus aureus of 5 µg/mL (≈ 13.2 µM). In the data set on Vero, 14.9 µg/mL (≈ 39.3 µM) corresponded to half-maximal inhibition (IC50).

Take `Cc1c2c(c3cc(-c4ccc(Cl)nc4)oc3c1C)CCC(C)(C)O2`: the outcome in the data set with Escherichia coli [1] was inactive. In addition, in data set [2], the MIC95 was more than 10 µg/mL.

On to `CC1(C)C=Cc2c(ccc3oc(-c4ccncc4)cc23)O1`, for which, in the data set with Escherichia coli [1], the result was inactive. The molecule further registered an MIC90 against Staphylococcus aureus of 5 µg/mL (≈ 18 µM). For the same molecule, the MIC95 in data set [2] is 2.5 µg/mL (≈ 9.01 µM). Also, inhibition with Vero was half-maximal at 8.7 µg/mL (≈ 31.4 µM) (IC50).

In the case of `Cc1c2c(c3cc(-c4ccncc4)oc3c1C)CCC(C)(C)O2`, the outcome in the data set with Escherichia coli [1] was inactive. The same molecule registered an MIC95 in data set [2] of 2.5 µg/mL (≈ 8.13 µM). This molecule also gave an IC50 in the data set with Vero of 5.1 µg/mL (≈ 16.6 µM).

In the case of `Cc1c2c(c3cc(-c4ccccn4)oc3c1C)CCC(C)(C)O2`, the result with Escherichia coli [1] was inactive. Further, the MIC95 in data set [2] stood at 100 µg/mL (≈ 325 µM).

As for `COC(=N)c1ccc(-c2cc3c4c(c(C)c(C)c3o2)OC(C)(C)CC4)cn1`, the outcome with Escherichia coli [1] was inactive. Besides, the MIC90 in the data set with Staphylococcus aureus came out at 5 µg/mL (≈ 13.7 µM). In addition, the MIC95 in data set [2] is 0.6 µg/mL (≈ 1.65 µM). The same molecule had an IC50 in the data set on Vero of 3.6 µg/mL (≈ 9.88 µM).

Consider `CC(=O)OCc1cc2c3c(c(C)c(C)c2o1)OC(C)(C)CC3`, for which the result in the data set on Escherichia coli [1] was inactive. In data set [2], this molecule yielded an MIC95 of 10 µg/mL (≈ 33.1 µM).

In the case of `Cc1c2c(c3cc(-c4ccc[n+]([O-])c4)oc3c1C)CCC(C)(C)O2`, in the data set on Escherichia coli [1], the result was inactive. In addition, in the data set on Staphylococcus aureus, the MIC90 was 5 µg/mL (≈ 15.5 µM). For the same molecule, the MIC95 in data set [2] amounted to 5 µg/mL (≈ 15.5 µM). Moreover, the IC50 in the data set with Vero was determined as 5.6 µg/mL (≈ 17.3 µM).

Turning to `Cc1c2c(c3cc(-c4ccc(-c5nn[nH]n5)nc4)oc3c1C)CCC(C)(C)O2`, the result in the data set on Escherichia coli [1] was inactive. Besides, the MIC95 in data set [2] is 10 µg/mL (≈ 26.6 µM).

Consider `Cc1c2c(c3cc(-c4cccnc4)oc3c1C)CCC(C)(C)O2`, for which the outcome in the data set with Escherichia coli [1] was inactive. The molecule further returned an MIC95 in data set [2] of 5 µg/mL (≈ 16.3 µM).

As for `Cc1c2c(c3cc(-c4ccc(NCCCN(C)C)nc4)oc3c1C)CCC(C)(C)O2`, the result in the data set on Escherichia coli [1] was inactive. The molecule also showed an MIC90 in the data set on Staphylococcus aureus of 5 µg/mL (≈ 12.3 µM). Further, the “diameter of the inhibition zone (DIZ)” value in the data set with Candida tropicalis is “Active”. For the same molecule, the MIC95 in data set [2] amounted to 3 µg/mL (≈ 7.36 µM). In the data set on Vero, this molecule came in with an IC50 of 1.6 µg/mL (≈ 3.93 µM). Also, the Activity result in the data set with Escherichia coli [4] is on record as “Toxic”.

`Cc1c2c(c3cc(-c4cccs4)oc3c1C)CCC(C)(C)O2`: the outcome (in the data set on Escherichia coli [1]; in data set [3]) was inactive. In addition, in data set [2], the MIC95 came to 6.2 µg/mL (≈ 19.8 µM). This molecule also displayed an IC50 with Vero of more than 100 µg/mL.

For `CC(=O)OCCCc1c(Br)oc2ccc3c(c12)CCC(C)(C)O3`, in the data set with Escherichia coli [1], the result was inactive.

Turning to `Cc1c(-c2ccncc2)oc2ccc3c(c12)C=CC(C)(C)O3`, the outcome in the data set on Escherichia coli [1] was inactive. The molecule further registered an MIC90 in the data set on Staphylococcus aureus of 5 µg/mL (≈ 17.2 µM). Further, the MIC95 in data set [2] came to 5 µg/mL (≈ 17.2 µM). Inhibition in the data set with Vero was half-maximal at 12.8 µg/mL (≈ 43.9 µM) (IC50).

As for `Cc1c2c(c3cc(Cc4cccnc4)oc3c1C)CCC(C)(C)O2`, the result in the data set on Escherichia coli [1] was inactive. Besides, the MIC90 in the data set on Staphylococcus aureus came out at 5 µg/mL (≈ 15.6 µM). The MIC95 in data set [2] was found to be 3 µg/mL (≈ 9.33 µM). The IC50 with Vero was 6.4 µg/mL (≈ 19.9 µM).

With `Cc1c2c(c3cc(Cc4ccc(Cl)cc4)oc3c1C)CCC(C)(C)O2`, the result with Escherichia coli [1] was inactive. In data set [2], this molecule showed an MIC95 of 25 µg/mL (≈ 70.4 µM). This molecule returned an IC50 in the data set with Vero of more than 100 µg/mL.

As for `Cc1c2c(c3cc(CCc4cccnc4)oc3c1C)CCC(C)(C)O2`, the result with Escherichia coli [1] was inactive. Besides, in the data set on Staphylococcus aureus, the MIC90 worked out at 5 µg/mL (≈ 14.9 µM). This molecule also showed an MIC95 in data set [2] of 5 µg/mL (≈ 14.9 µM). In the data set with Vero, this molecule showed an IC50 of 7.3 µg/mL (≈ 21.8 µM).

As for `CC1(C)CCc2c(ccc3oc(-c4cccnc4)c(CCCO)c23)O1`, the outcome in the data set on Escherichia coli [1] was inactive. The molecule also registered an MIC95 in data set [2] of 5 µg/mL (≈ 14.8 µM). The molecule also gave an IC50 in the data set on Vero of more than 25 µg/mL.

For the molecule `Cc1c2c(c3cc(-c4cnccn4)oc3c1C)CCC(C)(C)O2`, in the data set on Escherichia coli [1], the outcome was inactive. In addition, in data set [2], the MIC95 turned out to be 10 µg/mL (≈ 32.4 µM).

`CC(=O)OCCCc1c(-c2cccnc2)oc2ccc3c(c12)CCC(C)(C)O3`: the result with Escherichia coli [1] was inactive. In the data set on Vero, this molecule showed an IC50 of 17.5 µg/mL (≈ 46.1 µM).

Turning to `Cc1c2c(c3cc(/C=C/c4cccnc4)oc3c1C)CCC(C)(C)O2`, the outcome in the data set with Escherichia coli [1] was inactive. Also, the MIC95 in data set [2] was found to be 5 µg/mL (≈ 15 µM). For the same molecule, in the data set with Vero, the IC50 is more than 100 µg/mL.

In the case of `CC1(C)CCc2c(ccc3oc4ccccc4c23)O1`, the outcome with Escherichia coli [1] was inactive. In addition, the MIC95 in data set [2] was 10 µg/mL (≈ 39.6 µM). In the data set with Vero, this molecule registered an IC50 of 100 µg/mL (≈ 396 µM).

Regarding `Cc1c(C)c2c(c(C)c1O)CCC(C)(C)O2` [APC-100], the outcome with Escherichia coli [1] was inactive. For the same molecule, the MIC95 in data set [2] was 10 µg/mL (≈ 45.4 µM).
